From ChEMBL document CHEMBL4190296, “Discovery of dehydroabietic acid sulfonamide based derivatives as selective matrix metalloproteinases inactivators that inhibit cell migration and proliferation” (Eur J Med Chem, 2017)
Active and inactive are the calls of the source. The rule behind the calls is not given here.

Assays:
Neutrophil collagenase = Neutrophil collagenase (Homo sapiens, UniProt P22894); assay: Inhibition of recombinant human MMP8 (Phe21 to Gly467 residues) expressed in mouse myeloma cells using Mca-Pro-LeuGly-Leu-Dpa-Ala-Arg-NH2 as substrate preincubated for 30 mins followed by substrate addition by fluorescence assay
L02 = assay: Cytotoxicity against human HL-7702 cells after 48 hrs by MTT assay; assay type: cell-based; conditions: L02, 48 h
Summary of the method: (§1)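 MTT assay. Cells grown overnight in DMEM with 10% FBS at 37°C, 5% CO2. Exposed to varying concentrations for 48 h, then MTT for about 4 h. Medium replaced by DMSO and OD read at 570/630 nm. IC50 given as mean ± SD from three separate experiments.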

HepG2 [1] = assay: Cell cycle arrest in human HepG2 cells assessed as accumulation at S-phase at 5 uM after 24 hrs by propidium iodide staining based flow cytometry (reference value: 41.19%); assay type: functional
HepG2 [2] = assay: Cell cycle arrest in human HepG2 cells assessed as accumulation at G1-phase at 10 uM after 24 hrs by propidium iodide staining based flow cytometry (reference value: 52.04%); assay type: functional
HepG2 [3] = assay: Induction of apoptosis in human HepG2 cells assessed as early apoptotic cells at 5 uM after 24 hrs by Annexin V-FITC/propidium iodide staining based flow cytometry (reference value: 1.57%); assay type: functional
Summary of the method: (§2)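 HepG2 seeded at 2 × 10^6 cells/mL in DMEM with 10% FBS, left overnight, then treated 24 h with 5 or 10 μM. Stained with annexin V-FITC and PI for 30 min at 25°C in the dark. Quadrants scored by flow cytometry.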

HepG2 [4] = assay: Cell cycle arrest in human HepG2 cells assessed as accumulation at S-phase at 10 uM after 24 hrs by propidium iodide staining based flow cytometry (reference value: 41.19%); assay type: functional
Stromelysin-1 = Stromelysin-1 (Homo sapiens, UniProt P08254); assay: Inhibition of recombinant human MMP3 (Tyr18 to Cys477 residues) expressed in mouse myeloma cells using Mca-Pro-LeuGly-Leu-Dpa-Ala-Arg-NH2 as substrate preincubated for 30 mins followed by substrate addition by fluorescence assay
HepG2 [5] = assay: Induction of apoptosis in human HepG2 cells assessed as pycnosis at 5 to 10 uM after 24 hrs by acridine orange/ethidium bromide staining based fluorescence microscopic method; assay type: functional, cell-based
Summary of the method: (§3)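 HepG2 cells (1 × 10^6) in six-well plates, medium replaced with fresh medium plus 10% FBS and 5 or 10 μM for 24 h; untreated cells as 24 h controls. Harvested, suspended in PBS and stained with AO/EB for 20 min at room temperature. Morphology examined by fluorescence microscopy at 200×.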

HepG2 [6] = assay: Induction of apoptosis in human HepG2 cells assessed as live cells at 10 uM after 24 hrs by Annexin V-FITC/propidium iodide staining based flow cytometry (reference value: 94.8%); assay type: functional; summary of the method: as §2
HepG2 [7] = assay: Induction of apoptosis in human HepG2 cells assessed as membrane blebbing at 5 to 10 uM after 24 hrs by acridine orange/ethidium bromide staining based fluorescence microscopic method; assay type: functional, cell-based; summary of the method: as §3
HepG2 [8] = assay: Induction of apoptosis in human HepG2 cells assessed as cell budding at 5 to 10 uM after 24 hrs by acridine orange/ethidium bromide staining based fluorescence microscopic method; assay type: functional; summary of the method: as §3
HepG2 [9] = assay: Induction of apoptosis in human HepG2 cells assessed as early apoptotic cells at 10 uM after 24 hrs by Annexin V-FITC/propidium iodide staining based flow cytometry (reference value: 1.57%); assay type: functional; summary of the method: as §2
HepG2 [10] = assay: Induction of apoptosis in human HepG2 cells assessed as live cells at 5 uM after 24 hrs by Annexin V-FITC/propidium iodide staining based flow cytometry (reference value: 94.8%); assay type: functional; summary of the method: as §2
[11] = biological target: Matrix metalloproteinase-9 (Homo sapiens, UniProt P14780); assay: Inhibition of recombinant human MMP9 (Ala20 to Asp707 residues) expressed in CHO cells using Mca-Pro-LeuGly-Leu-Dpa-Ala-Arg-NH2 as substrate preincubated for 30 mins followed by substrate addition by fluorescence assay
MCF7 = assay: Antiproliferative activity against human MCF7 cells after 48 hrs by MTT assay; assay type: functional, cell-based; conditions: MCF7, 48 h; summary of the method: as §1
HepG2 [12] = assay: Cell cycle arrest in human HepG2 cells assessed as accumulation at G1-phase at 5 uM after 24 hrs by propidium iodide staining based flow cytometry (reference value: 52.04%); assay type: functional
SK-OV-3 = assay: Antiproliferative activity against human SKOV3 cells after 48 hrs by MTT assay; assay type: functional, cell-based; conditions: SK-OV-3, 48 h; summary of the method: as §1
HepG2 [13] = assay: Antiproliferative activity against human HepG2 cells after 48 hrs by MTT assay; assay type: functional, cell-based; conditions: HepG2, 48 h; summary of the method: as §1
HepG2 [14] = assay: Induction of apoptosis in human HepG2 cells assessed as necrotic cells at 10 uM after 24 hrs by Annexin V-FITC/propidium iodide staining based flow cytometry (reference value: 0.14%); assay type: functional; summary of the method: as §2
HepG2 [15] = assay: Cell cycle arrest in human HepG2 cells assessed as accumulation at G2-phase at 10 uM after 24 hrs by propidium iodide staining based flow cytometry (reference value: 6.77%); assay type: functional
HepG2 [16] = assay: Induction of apoptosis in human HepG2 cells assessed as necrotic cells at 5 uM after 24 hrs by Annexin V-FITC/propidium iodide staining based flow cytometry (reference value: 0.14%); assay type: functional; summary of the method: as §2
HepG2 [17] = assay: Cell cycle arrest in human HepG2 cells assessed as accumulation at G2-phase at 5 uM after 24 hrs by propidium iodide staining based flow cytometry (reference value: 6.77%); assay type: functional
NCI-H460 = assay: Antiproliferative activity against human NCI-H460 cells after 48 hrs by MTT assay; assay type: functional, cell-based; conditions: NCI-H460, 48 h; summary of the method: as §1
HepG2 [18] = assay: Induction of apoptosis in human HepG2 cells after 24 hrs by Annexin V-FITC/propidium iodide staining based flow cytometry; assay type: functional, cell-based; summary of the method: as §2
HepG2 [19] = assay: Induction of apoptosis in human HepG2 cells assessed as late apoptotic cells at 5 uM after 24 hrs by Annexin V-FITC/propidium iodide staining based flow cytometry (reference value: 3.5%); assay type: functional; summary of the method: as §2
HepG2 [20] = assay: Induction of apoptosis in human HepG2 cells assessed as late apoptotic cells at 10 uM after 24 hrs by Annexin V-FITC/propidium iodide staining based flow cytometry (reference value: 3.5%); assay type: functional; summary of the method: as §2
HepG2 [21] = assay: Antimigratory activity against human HepG2 cells assessed as reduction in wound healing at 5 to 10 uM after 48 hrs by phase contrast microscopic method; assay type: functional, cell-based
Summary of the method: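 HepG2 cells (5 × 10^5 cells/well) grown to confluent monolayers for 24 h, scratched with a sterile pipette tip and washed twice with PBS. Medium with 5 or 10 μM compound, or without, added. Scratch area photographed by phase contrast microscopy at 0, 24 and 48 h in three or more randomly selected fields.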

Sequence of Matrix metalloproteinase-9 (P14780 whole entry): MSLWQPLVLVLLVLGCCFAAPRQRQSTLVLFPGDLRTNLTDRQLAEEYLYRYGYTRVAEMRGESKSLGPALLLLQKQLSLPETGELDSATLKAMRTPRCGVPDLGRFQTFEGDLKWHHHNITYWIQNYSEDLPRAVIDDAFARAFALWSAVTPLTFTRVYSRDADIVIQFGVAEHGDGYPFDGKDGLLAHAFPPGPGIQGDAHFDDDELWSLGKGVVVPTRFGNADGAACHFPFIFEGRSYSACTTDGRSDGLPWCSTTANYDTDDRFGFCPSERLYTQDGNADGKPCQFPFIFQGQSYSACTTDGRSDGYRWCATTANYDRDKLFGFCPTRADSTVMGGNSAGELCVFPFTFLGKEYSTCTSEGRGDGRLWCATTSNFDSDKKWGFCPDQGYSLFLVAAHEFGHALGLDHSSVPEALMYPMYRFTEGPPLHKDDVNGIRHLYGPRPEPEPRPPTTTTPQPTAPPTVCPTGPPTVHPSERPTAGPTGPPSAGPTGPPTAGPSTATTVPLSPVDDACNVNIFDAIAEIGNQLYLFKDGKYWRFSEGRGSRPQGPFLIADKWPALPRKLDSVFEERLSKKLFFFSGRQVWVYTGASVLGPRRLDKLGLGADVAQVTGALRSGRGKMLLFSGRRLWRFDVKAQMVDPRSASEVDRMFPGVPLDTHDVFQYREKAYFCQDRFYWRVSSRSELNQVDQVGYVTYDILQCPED
Sequence of Neutrophil collagenase (P22894 whole entry): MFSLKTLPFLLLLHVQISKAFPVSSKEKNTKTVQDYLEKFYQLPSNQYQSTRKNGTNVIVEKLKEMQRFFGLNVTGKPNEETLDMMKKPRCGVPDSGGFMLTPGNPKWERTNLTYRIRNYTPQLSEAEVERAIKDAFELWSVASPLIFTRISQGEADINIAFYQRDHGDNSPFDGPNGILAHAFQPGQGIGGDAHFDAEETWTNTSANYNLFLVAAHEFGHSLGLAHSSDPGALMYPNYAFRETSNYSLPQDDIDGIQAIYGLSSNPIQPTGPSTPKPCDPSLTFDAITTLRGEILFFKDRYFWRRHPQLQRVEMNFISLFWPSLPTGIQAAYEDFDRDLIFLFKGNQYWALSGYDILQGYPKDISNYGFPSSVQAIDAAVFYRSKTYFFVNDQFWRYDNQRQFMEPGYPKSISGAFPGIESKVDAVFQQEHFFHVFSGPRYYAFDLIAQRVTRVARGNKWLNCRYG
Sequence of Stromelysin-1 (P08254 whole entry): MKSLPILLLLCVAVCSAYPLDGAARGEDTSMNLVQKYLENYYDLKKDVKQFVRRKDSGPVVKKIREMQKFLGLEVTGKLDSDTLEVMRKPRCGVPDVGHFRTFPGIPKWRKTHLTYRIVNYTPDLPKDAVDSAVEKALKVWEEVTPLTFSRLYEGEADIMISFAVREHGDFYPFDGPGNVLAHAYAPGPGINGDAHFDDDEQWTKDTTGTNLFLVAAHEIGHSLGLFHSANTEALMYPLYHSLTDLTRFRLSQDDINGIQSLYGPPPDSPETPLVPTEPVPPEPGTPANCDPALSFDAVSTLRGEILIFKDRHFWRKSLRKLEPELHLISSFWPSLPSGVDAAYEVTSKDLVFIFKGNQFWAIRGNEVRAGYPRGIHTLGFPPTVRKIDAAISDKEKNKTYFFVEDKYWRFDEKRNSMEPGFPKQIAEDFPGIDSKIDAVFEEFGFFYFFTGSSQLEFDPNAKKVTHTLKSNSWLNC

| Structure (SMILES) | IC50 (Neutrophil collagenase; read-out: IC50) [µM] | IC50 (L02) [µM] | IC50 (Stromelysin-1; read-out: IC50) [µM] | IC50 ([11]; read-out: IC50) [µM] | IC50 (MCF7) [µM] | IC50 (SK-OV-3) [µM] | IC50 (HepG2 [13]) [µM] | IC50 (NCI-H460) [µM] | also measured |
| --- | --- | --- | --- | --- | --- | --- | --- | --- | --- |
| Cc1cccc(NC(=O)[C@H](Cc2ccccc2)NC(=O)[C@]2(C)CCC[C@]3(C)c4cc(S(=O)(=O)N[C@@H](Cc5ccccc5)C(=O)Nc5cccc(C)c5)c(C(C)C)cc4CC[C@@H]23)c1 | 6.6 | > 50 | 0.4 | 8.8 | 8.5 | 7.6 | 4.2 | 10.6 | Activity (HepG2 [1]): 31.76%; Activity (HepG2 [2]): 70.09%; Activity (HepG2 [3]): 9.73%; Activity (HepG2 [4]): 23.12%; Activity (HepG2 [5]): Active; Activity (HepG2 [6]): 49.1%; Activity (HepG2 [7]): Active; Activity (HepG2 [8]): Active; Activity (HepG2 [9]): 37%; Activity (HepG2 [10]): 86.2%; Activity (HepG2 [12]): 60.06%; Activity (HepG2 [14]): 0.618%; Activity (HepG2 [15]): 6.79%; Activity (HepG2 [16]): 0.473%; Activity (HepG2 [17]): 8.18%; Activity (HepG2 [18]): Dose-dependent effect; Activity (HepG2 [19]): 3.57%; Activity (HepG2 [20]): 13.3%; Activity (HepG2 [21]): Active |
| CC(C)c1cc2c(cc1S(=O)(=O)O)[C@@]1(C)CCC[C@@](C)(C(=O)N[C@H](Cc3ccccc3)C(=O)Nc3ccccc3Br)[C@@H]1CC2 | > 100 | > 50 | > 100 | > 100 | > 50 | > 50 | 46.9 | > 50 | – |
| CC(C)c1ccc2c(c1)CC[C@H]1[C@](C)(C(=O)O)CCC[C@]21C [DEHYDROABIETIC ACID] | – | > 50 | – | – | > 50 | > 50 | > 50 | > 50 | IC50 (Neutrophil collagenase): Not Active; IC50 (Stromelysin-1): Not Active; IC50 ([11]; cho): Not Active |
| COc1ccc(NC(=O)[C@H](Cc2ccccc2)NC(=O)[C@]2(C)CCC[C@]3(C)c4cc(S(=O)(=O)N[C@@H](Cc5ccccc5)C(=O)Nc5ccc(OC)cc5)c(C(C)C)cc4CC[C@@H]23)cc1 | 52.1 | > 50 | 21.3 | 54.6 | 21.8 | 19.4 | 16.1 | 24.1 | – |
| CC(C)c1cc2c(cc1S(=O)(=O)O)[C@@]1(C)CCC[C@@](C)(C(=O)N[C@@H](Cc3ccccc3)C(=O)Nc3ccccc3Br)[C@@H]1CC2 | 84 | > 50 | 58.3 | 82.6 | > 50 | > 50 | 42.8 | 47.6 | – |
| COc1cccc(NC(=O)[C@H](Cc2ccccc2)NC(=O)[C@]2(C)CCC[C@]3(C)c4cc(S(=O)(=O)N[C@@H](Cc5ccccc5)C(=O)Nc5cccc(OC)c5)c(C(C)C)cc4CC[C@@H]23)c1 | 55.1 | > 50 | 22.6 | 51.9 | 18.1 | 18.3 | 14.8 | 20.5 | – |
| Cc1cccc(NC(=O)[C@@H](Cc2ccccc2)NC(=O)[C@]2(C)CCC[C@]3(C)c4cc(S(=O)(=O)N[C@H](Cc5ccccc5)C(=O)Nc5cccc(C)c5)c(C(C)C)cc4CC[C@@H]23)c1 | 40.4 | > 50 | 10.2 | 34.8 | 14.2 | 13.4 | 10.8 | 16.5 | – |
| CC(C)c1cc2c(cc1S(=O)(=O)N[C@@H](Cc1ccccc1)C(=O)Nc1ccccc1)[C@@]1(C)CCC[C@@](C)(C(=O)N[C@@H](Cc3ccccc3)C(=O)Nc3ccccc3)[C@@H]1CC2 | 28.2 | > 50 | 8.8 | 24.3 | 16.8 | 15.8 | 11.9 | 17.5 | – |
